The source made the active and inactive calls. The calls are words filed in the database; no cut-off is given here.

The source of these data is ChEMBL document CHEMBL4316597, “Design, Synthesis, and Biological Evaluation of Itaconic Acid Derivatives as Potential Anti-Influenza Agents” (J Med Chem, 2019).

One series deals with MDCK. The series is described as follows: Inhibition of CRM1 in MDCK cells infected with Influenza A virus (A/WSN/33) assessed as reduction in CRM1-mediated viral protein nuclear export by measuring reduction in NP protein distribution to cytoplasm at 10 uM measured after 9 hrs post infection by IF-staining based microscopy. In kind it is cell-based. The note with it: Canis lupus familiaris. The gist of the method: (§1)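 MDCK cells grown on coverslips (2 × 10^5/well, 16 h), infected at MOI 0.1 for 1 h, washed, then kept in E0 with test compound (1 or 10 μM) or LMB 10 nM; DMSO 0.05% as mock. Fixed at 9 h pi in 4% paraformaldehyde and immunostained for M1, NP, NS2 or PA (1:50), with Hoechst nuclear stain. Viewed by confocal microscopy at 63×. NP nuclear/cytoplasmic intensity ratio quantified; three independent experiments.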

The test system of series [1] is Influenza A virus. The experiment in a line: Inhibition of viral protein sub-cellular distribution in Influenza A virus (A/WSN/33) infected in MDCK cells assessed as reduction in M1 protein distribution to cytoplasm at 10 uM measured after 9 hrs post infection by IF-staining based microscopy. Type of series: functional, organism-based. The note with it: A/WSN/1933(H1N1). Summed up:
as §1

Series [2] has as its system Influenza A virus. The series is described as follows: Inhibition of viral protein synthesis in Influenza A virus (A/WSN/33) infected in MDCK cells assessed as effect on NP protein level at 10 uM measured up to 9 hrs post infection by Western blot analysis. Type of series: functional, organism-based. As to conditions: A/WSN/1933(H1N1). Summed up:
(§2)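 MDCK cells (5 × 10^5/well) infected with A/WSN/33 at MOI 0.1, washed twice, then held in E0 with or without 10 μM compound. Lysed in Triton X-100/deoxycholate buffer, equal protein separated by SDS-PAGE, and immunoblotted for viral proteins with GAPDH as loading control. Time-course harvests up to 9 h pi.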

The nature of series [3]: Selectivity ratio of CC50 for MDCK cells to EC50 for Influenza A virus A/TW/3446/02 (H3N2). As to conditions: dog, read-out: Ratio CC50/EC50. In kind it is toxicity. Summed up: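 MDCK cells (2 × 10^4/well, E10, 16–24 h) infected at nine-fold TCID50 with compound for 72 h, 37 °C, 5% CO2. Cells were fixed in 4% paraformaldehyde and stained with crystal violet; EC50 is from Reed–Muench. For CC50, cells had compound alone for 72 h, then MTT 3 h, DMSO, A570, Reed–Muench. SI = CC50/EC50; three independent experiments.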

The subject of series [4] is Influenza A virus. The series is described as follows: Inhibition of viral protein synthesis in Influenza A virus (A/WSN/33) infected in MDCK cells assessed as effect on NS1 protein level at 10 uM measured up to 9 hrs post infection by Western blot analysis. The note with it: A/WSN/1933(H1N1). In kind it is functional, organism-based. The gist of the method:
as §2
(A western blot detects proteins with antibodies after separation by electrophoresis.)

For series [5], the system named is Influenza A virus. The experiment in a line: Inhibition of viral protein synthesis in Influenza A virus (A/WSN/33) infected in MDCK cells assessed as effect on M1 protein level at 10 uM measured up to 9 hrs post infection by Western blot analysis. Type of series: functional, organism-based. As to conditions: A/WSN/1933(H1N1). Summed up: as §2
Series [6] has as its system Influenza A virus. The series is described as follows: Inhibition of viral RNA synthesis in Influenza A virus (A/WSN/33) infected in MDCK cells assessed as effect on matrix protein 1 RNA level at 10 uM measured up to 9 hrs post infection by RT-qPCR analysis. Type of series: functional, organism-based. As to conditions: A/WSN/1933(H1N1). Summed up:
(§3)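 MDCK monolayers (5 × 10^5/well) infected with A/WSN/33, then given 10 μM compound during or after infection. Total RNA extracted with TRIzol at 0, 3, 6 and 9 h pi. Viral RNA quantified by RT-qPCR with M1-specific primers, GAPDH used for quantitative standards. Representative of three independent experiments.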
For orientation: Quantitative PCR measures a nucleic acid by following its amplification.

Series [7] concerns Influenza A virus. The series is described as follows: Antiviral activity against Influenza A virus (A/WSN/33) infected in MDCK cells at 10 uM added at 6 hrs to 9 hrs post infection and measured after 9 hrs by plaque assay. Type of series: functional, organism-based. As to conditions: A/WSN/1933(H1N1). Summed up:
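MDCK monolayers exposed to compound (1 or 10 μM) over windows of −3, −1, 0, 3 or 6 to 9 h pi. A/WSN/33 adsorbed at MOI 0.1 from −1 to 0 h, then removed with a PBS wash. Supernatant taken at 9 h pi and titred by plaque assay, normalised to virus-only (100%). Average of three independent experiments.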

A further series concerns Erythrocyte. The experiment in a line: Induction of hemagglutination in guinea pig RBC at serial dilution from 50 uM after 1 hr by HAI assay. Type of series: cell-based, Cavia porcellus. The gist of the method: (§4)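 Virus titrated on 0.5% guinea pig RBCs to define 1 HA unit; 4 HA units used. Compound two-fold serially diluted from 50 µM and mixed with virus for 30 min at room temperature, or tested without virus for direct agglutination. 0.5% RBCs then added and agglutination scored after 1 h. DMSO/RBC-only and virus-only controls included.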

The test system of series [8] is Influenza A virus. The experiment in a line: Inhibition of viral protein sub-cellular distribution in Influenza A virus (A/WSN/33) infected in MDCK cells assessed as reduction in PA protein distribution to cytoplasm at 10 uM measured after 9 hrs post infection by IF-staining based microscopy. In kind it is functional, organism-based. The note with it: A/WSN/1933(H1N1). The gist of the method: as §1

A short description of series [9]: Cytotoxicity against MDCK cells assessed as cell death after 72 hrs by MTT assay. The note with it: dog. In kind it is cell-based, Canis lupus familiaris. The gist of the method:
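MDCK or RD cells at 2 × 10^4/well in E10, overnight at 37 °C/5% CO2, DPBS wash, then exposed to graded compound concentrations for 72 h. MTT added for 3 h, formazan dissolved in DMSO, absorbance read at 570 nm. CC50 (50% cell death) by Reed–Muench.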
For orientation: Formazan colour is commonly taken as a measure of viable cells.

Series [10] deals with Influenza A virus. The experiment in a line: Antiviral activity against pandemic Influenza A virus A/TW/90206/09 (H1N1) SO4 infected in MDCK cells after 72 hrs by crystal violet-staining based assay. Type of series: functional, organism-based. The note with it: A/TW/90206/09 (H1N1) SO4, MDCK. Summed up: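 Cells seeded at 2 × 10^4/well in E10 (DMEM, 10% FBS), 16–24 h at 37 °C/5% CO2, washed with DPBS, then infected at nine-fold TCID50 with or without serial compound concentrations. Influenza is run in MDCK and enterovirus/rhinovirus in RD. Incubated 72 h, fixed in 4% paraformaldehyde, stained with 0.1% crystal violet, and read for cell density. EC50 = 50% CPE inhibition by Reed–Muench; mean ± S.D. of at least three runs.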

Series [11] relates to Influenza A virus. The experiment in a line: Inhibition of viral protein synthesis in Influenza A virus (A/WSN/33) infected in MDCK cells assessed as effect on HA protein level at 10 uM measured up to 9 hrs post infection by Western blot analysis. Type of series: functional, organism-based. As to conditions: A/WSN/1933(H1N1). Summed up: as §2
Series [12] relates to Influenza A virus. The experiment in a line: Antiviral activity against Influenza A virus (A/WSN/33) infected in MDCK cells assessed as inhibition of virus-induced cytopathic effects at 10 uM after 36 hrs by microscopic analysis. As to conditions: A/WSN/1933(H1N1). In kind it is functional, organism-based. The gist of the method:
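MDCK cells (2 × 10^5/well) grown 16–24 h, infected with A/WSN/33 at MOI 0.5 for 1 h, rinsed twice with DPBS, then kept in serum-free E0 with 10 μM compound at 37 °C. Cell morphology checked by light microscopy at 12 and 36 h pi. Drug-only and virus-only arms included; three repetitions.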

The target in series [13] is Hemagglutinin (Influenza A virus) (UniProt B4URE7). The experiment in a line: Inhibition Influenza A virus (A/WSN/33) HA infected in guinea pig RBC assessed as reduction in hemagglutination at serial dilution from 50 uM after 1 hr by HAI assay. As to conditions: Influenza A virus (A/WSN/1933(H1N1)). The gist of the method:
as §4

In series [14] the test system is Influenza A virus. The experiment in a line: Inhibition of viral RNA synthesis in Influenza A virus (A/WSN/33) infected in MDCK cells at 10 uM measured up to 9 hrs post infection by RT-qPCR analysis. As to conditions: A/WSN/1933(H1N1). Type of series: functional, organism-based. Summed up:
as §3

Hemagglutinin (Influenza A virus), sequence (B4URE7 as listed by the source): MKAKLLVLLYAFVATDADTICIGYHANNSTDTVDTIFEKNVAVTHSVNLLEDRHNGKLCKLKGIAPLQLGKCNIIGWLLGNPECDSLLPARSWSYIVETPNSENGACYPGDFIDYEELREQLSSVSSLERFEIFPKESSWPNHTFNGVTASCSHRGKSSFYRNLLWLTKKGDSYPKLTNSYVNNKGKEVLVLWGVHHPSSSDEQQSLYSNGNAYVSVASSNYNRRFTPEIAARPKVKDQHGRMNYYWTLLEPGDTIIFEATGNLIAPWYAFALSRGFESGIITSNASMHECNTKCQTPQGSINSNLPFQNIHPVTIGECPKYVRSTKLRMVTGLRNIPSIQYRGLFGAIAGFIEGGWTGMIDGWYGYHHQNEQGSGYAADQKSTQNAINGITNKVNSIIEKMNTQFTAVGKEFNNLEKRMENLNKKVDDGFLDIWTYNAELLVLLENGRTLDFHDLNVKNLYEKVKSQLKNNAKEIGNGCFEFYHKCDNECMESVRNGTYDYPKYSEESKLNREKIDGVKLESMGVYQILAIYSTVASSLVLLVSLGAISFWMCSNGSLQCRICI

In general, CC50 refers to the concentration that lowers cell viability or growth by half. Broadly, the EC50 is the concentration giving half of the maximal effect. Low readings indicate higher potency in that assay, high ones lower potency in that assay. In the case of `C=C(CC(=O)Nc1ccc(F)cc1F)C(=O)Nc1ccc(F)cc1F`, the inhibition result in the series on MDCK was “Active”. The inhibition entry in the series on Influenza A virus [1], with Influenza A virus [2], in the series with Influenza A virus [4], in the series on Influenza A virus [5], in the series on Influenza A virus [6] and in the series on Influenza A virus [8] was “inactive” each time. Further, the inhibition entry (in the series on Influenza A virus [11]; in series [13]; in the series on Influenza A virus [14]) was “inactive” in each case. The selectivity ratio in series [3] is 18. Further, the result in the series on Influenza A virus [7] was inactive. Also, the Activity entry with Erythrocyte is listed as “Non-Toxic”. For the same compound, in [9], the CC50 at 72 h amounted to 84.7 µM. For the same compound, in the series with Influenza A virus [10], the EC50 worked out at 2.98 µM. The outcome in the series on Influenza A virus [12] was Active.
